In general, IC50 refers to the midpoint of a concentration-inhibition curve.

Data on 13 compounds can be found in ChEMBL document CHEMBL4196173, “Stabilized β-Hairpin Peptide Inhibits Insulin Degrading Enzyme” (J Med Chem, 2018).

Each structure is given as a SMILES string. Bridge positions count the residues as written; N and C are the ends. Square brackets hold non-standard residues; d marks the D form. Peptide text beside a SMILES is read from it. * marks the point of attachment. Ileψ(thiazoline)Cys = CC[C@H](C)[C@H](N)C1=N[C@H](C(=O)*)CS1; dOrn = NCCC[C@@H](N)C(=O)O

One series relates to HeLa. As to the kind of experiment: Cytotoxicity against human HeLa cells assessed as reduction in cell viability at <300 uM after 24 hrs at 310 K by MTT assay. The series is classed as cell-based. The gist of the method: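 HeLa cells were grown overnight in DMEM with 10% FBS, then exposed to serial dilutions starting at 300 μM in medium with 5% FBS for 24 h at 310 K under 5% CO2. MTT was added for a further 4 h and formazan absorbance read at 490 nm. Three independent experiments in duplicate.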

A short description of series [1]: Hemolytic activity against mouse RBC at 300 uM after 1 hr at 310 K. The format is ADME, cell-based, Erythrocyte. The note with it: mouse red blood cells (erythrocytes), read-out: Activity. A digest of the protocol:
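Fresh mouse red cells were washed six times and suspended at 1 × 10^8 cells/mL in PBS. Peptides at 2.3–300 μM were added for 1 h at 310 K. After centrifugation, hemoglobin in the supernatant was read at 576 nm. PBS served as 0% and 0.1% Triton X-100 as 100% lysis. Three independent experiments in duplicate.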

In the next series the target is T1, Insulin-degrading enzyme (Mus musculus, UniProt Q9JHR7).
T1 sequence (Q9JHR7 whole entry): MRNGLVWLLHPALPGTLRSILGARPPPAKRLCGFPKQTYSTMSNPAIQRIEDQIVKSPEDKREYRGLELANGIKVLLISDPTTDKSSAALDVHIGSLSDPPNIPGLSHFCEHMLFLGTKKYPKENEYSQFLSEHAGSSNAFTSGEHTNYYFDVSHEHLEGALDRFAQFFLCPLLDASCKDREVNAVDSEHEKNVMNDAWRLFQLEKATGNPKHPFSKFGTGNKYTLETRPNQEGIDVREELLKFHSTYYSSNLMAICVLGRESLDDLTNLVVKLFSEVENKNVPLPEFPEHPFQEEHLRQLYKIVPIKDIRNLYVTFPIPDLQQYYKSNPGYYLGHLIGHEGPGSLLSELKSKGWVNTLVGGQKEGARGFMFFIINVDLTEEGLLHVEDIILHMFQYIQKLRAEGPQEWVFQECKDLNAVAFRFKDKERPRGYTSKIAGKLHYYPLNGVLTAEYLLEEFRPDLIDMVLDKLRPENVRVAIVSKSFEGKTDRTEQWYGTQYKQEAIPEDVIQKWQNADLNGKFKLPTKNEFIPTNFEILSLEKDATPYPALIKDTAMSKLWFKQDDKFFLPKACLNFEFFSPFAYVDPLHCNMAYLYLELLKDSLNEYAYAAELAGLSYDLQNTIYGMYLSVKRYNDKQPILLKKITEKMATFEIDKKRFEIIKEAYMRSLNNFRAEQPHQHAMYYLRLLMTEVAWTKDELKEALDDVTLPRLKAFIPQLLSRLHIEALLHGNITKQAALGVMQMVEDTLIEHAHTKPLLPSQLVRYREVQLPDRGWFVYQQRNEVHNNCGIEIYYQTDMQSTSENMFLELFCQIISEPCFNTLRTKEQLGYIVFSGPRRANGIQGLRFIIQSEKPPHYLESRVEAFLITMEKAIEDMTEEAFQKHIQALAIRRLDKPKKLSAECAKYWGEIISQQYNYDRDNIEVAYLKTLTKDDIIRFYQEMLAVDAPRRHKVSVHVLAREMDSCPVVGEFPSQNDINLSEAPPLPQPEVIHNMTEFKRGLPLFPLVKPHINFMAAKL
As to the kind of experiment: Inhibition of mouse His-tagged IDE (42 to 1019 residues) using fluorophore/quencher-tagged RPPGFSAFK(Dnp)-OH peptide as substrate preincubated for 10 mins followed by substrate addition measured over 5 mins by TR-FRET assay. (In TR-FRET formats the signal depends on donor and acceptor labels being close together.)

Series [2] is described as follows: Drug uptake in human HeLa cells at 5 uM using FITC-labeled compound after 2 hrs at 310 K by DAPI-staining based confocal microscopy. The series is classed as ADME, cell-based.
A short description of series [3]: Drug uptake in human HeLa cells at 5 uM using FITC-labeled compound after 2 hrs at 310 K by trypan blue-fluorescence based FACS analysis. The series is classed as ADME, cell-based. The gist of the method: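 HeLa cells were grown overnight in DMEM with 10% FBS, then given 5 μM FITC-labelled peptide in FBS-free medium for 2 h at 310 K. Cells were washed with PBS and 0.4% trypan blue, trypsinized and washed. Mean fluorescence was measured by flow cytometry with gated cell counts. Three independent experiments.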
For orientation: Flow cytometry measures light scatter and fluorescence of single cells or particles in a stream.

`CC(=O)N[C@@H](CCC(=O)O)C(=O)N[C@@H](Cc1ccccc1)C(=O)N[C@@H](CC(C)C)C(=O)N[C@@H](Cc1c[nH]c2ccccc12)C(=O)N[C@@H](C)C(=O)NCC(=O)N1CCC[C@@H]1C(=O)N1CCC[C@H]1C(=O)N[C@@H](Cc1ccc(O)cc1)C(=O)N[C@@H](C)C(=O)N[C@@H](CS)C(=O)N[C@H](C(=O)NCC(=O)N[C@@H](CCCNC(=N)N)C(=O)N[C@@H](CC(C)C)C(=O)N[C@@H](CCC(=O)O)C(N)=O)C(C)C`: the Activity result with HeLa is “Non-Toxic”. In addition, in series [1], the hemolysis at 1 h, 300 µM was less than 10%.

In the case of `CC[C@H](C)[C@H](N)C1=N[C@H](C(=O)N[C@@H](CC(C)C)C(=O)N[C@H](CCC(=O)O)C(=O)N[C@H](C(=O)N[C@H]2CCCCNC(=O)[C@H](CC(N)=O)NC(=O)[C@@H](CC(=O)O)NC(=O)[C@H](Cc3cnc[nH]3)NC(=O)[C@@H](Cc3ccccc3)NC(=O)[C@H]([C@@H](C)CC)NC(=O)[C@@H](CCCN)NC2=O)[C@@H](C)CC)CS1` [BACITRACIN] ({Ileψ(thiazoline)Cys}-L[dE]IK[dOrn]I[dF]H[dD]N; lactam 4-C), at Insulin-degrading enzyme, the IC50 was more than 200000 nM.

Regarding `CC(C)C[C@H](NC(=O)[C@H](C)NC(=O)[C@H](CCC(=O)O)NC(=O)[C@@H]1CCCN1C(=O)[C@H]1CCCN1C(=O)[C@H](Cc1ccccc1)NC(=O)[C@@H](N)CCCNC(=N)N)C(=O)N[C@@H](Cc1ccc(O)cc1)C(=O)N[C@@H](CC(C)C)C(=O)N[C@H](C(N)=O)C(C)C`, the half-maximal inhibitory concentration (IC50) on Insulin-degrading enzyme was more than 20000 nM.

For the compound `CC(C)C[C@H](NC(=O)[C@H](C)NC(=O)[C@@H](N)CCC(=O)O)C(=O)N[C@@H](Cc1ccc(O)cc1)C(=O)N[C@@H](CC(C)C)C(=O)N[C@H](C(=O)N[C@@H](CS)C(=O)NCC(N)=O)C(C)C` (H-EALYLVCG-NH2), half-maximal inhibition at Insulin-degrading enzyme (IC50) required 230 nM.

At Insulin-degrading enzyme, `CC(C)C[C@H](NC(=O)[C@H](C)NC(=O)[C@H](CCC(=O)O)NC(=O)[C@@H]1CCCN1C(=O)[C@H]1CCCN1C(=O)[C@H](Cc1ccccc1)NC(=O)[C@H](CCCNC(=N)N)NC(=O)[C@H](Cc1c[nH]c2ccccc12)NC(=O)[C@@H](N)CCC(=O)O)C(=O)N[C@@H](Cc1ccc(O)cc1)C(=O)N[C@@H](CC(C)C)C(=O)N[C@H](C(N)=O)C(C)C` gave a 50% inhibitory concentration (IC50) of 86 nM.

As for `CC(C)C[C@H](NC(=O)[C@H](C)NC(=O)[C@H](CCC(=O)O)NC(=O)CNC(=O)CNC(=O)[C@H](Cc1ccccc1)NC(=O)[C@H](CCCNC(=N)N)NC(=O)[C@H](Cc1c[nH]c2ccccc12)NC(=O)[C@@H](N)CCC(=O)O)C(=O)N[C@@H](Cc1ccc(O)cc1)C(=O)N[C@@H](CC(C)C)C(=O)N[C@H](C(=O)N[C@@H](CS)C(=O)NCC(N)=O)C(C)C` (H-EWRFGGEALYLVCG-NH2), the IC50 against Insulin-degrading enzyme is 300 nM. The Drug uptake entry in series [2] and in series [3] was “Active” each time. Moreover, the hemolysis at 1 h, 300 µM in series [1] was less than 10%.

Regarding `CC(C)C[C@H](NC(=O)[C@H](C)NC(=O)[C@@H](N)CCC(=O)O)C(=O)N[C@@H](Cc1ccc(O)cc1)C(=O)N[C@@H](CC(C)C)C(=O)N[C@H](C(=O)N[C@@H](CS)C(=O)NCC(=O)N1CCC[C@@H]1C(=O)N1CCC[C@H]1C(=O)N[C@@H](Cc1ccccc1)C(=O)N[C@@H](CCCNC(=N)N)C(=O)N[C@@H](Cc1c[nH]c2ccccc12)C(=O)N[C@@H](CCC(=O)O)C(N)=O)C(C)C`, the IC50 on Insulin-degrading enzyme is 170 nM.

Compound `CC(C)C[C@H](NC(=O)[C@@H]1CNC(=O)C[C@H](NC(=O)[C@H](Cc2ccccc2)NC(=O)[C@H](CCCNC(=N)N)NC(=O)[C@H](Cc2c[nH]c3ccccc23)NC(=O)[C@@H](N)CCC(=O)O)C(=O)NCC(=O)NCC(=O)NCC(=O)N2CCC[C@@H]2C(=O)N2CCC[C@H]2C(=O)N[C@@H](CCC(=O)O)C(=O)N1)C(=O)N[C@@H](Cc1ccc(O)cc1)C(=O)N[C@@H](CC(C)C)C(=O)N[C@H](C(=O)N[C@@H](CS)C(=O)NCC(N)=O)C(C)C` returned an IC50 at Insulin-degrading enzyme of 44 nM. The Drug uptake result in series [2] and in series [3] was “Active” in each case.

With `CC(C)C[C@H](NC(=O)[C@H](C)NC(=O)[C@H](CCC(=O)O)NC(=O)[C@@H]1CCCN1C(=O)[C@H]1CCCN1C(=O)[C@H](Cc1ccccc1)NC(=O)[C@@H](N)CCCNC(=N)N)C(=O)N[C@@H](Cc1ccc(O)cc1)C(N)=O`, the IC50 against Insulin-degrading enzyme is more than 20000 nM.

On to `CC(C)C[C@H](NC(=O)[C@@H]1CSC[C@H](NC(=O)[C@H](Cc2ccccc2)NC(=O)[C@H](CCCNC(=N)N)NC(=O)[C@H](Cc2c[nH]c3ccccc23)NC(=O)[C@@H](N)CCC(=O)O)C(=O)NCC(=O)N2CCC[C@@H]2C(=O)N2CCC[C@H]2C(=O)N[C@@H](CCC(=O)O)C(=O)N1)C(=O)N[C@@H](Cc1ccc(O)cc1)C(=O)N[C@@H](CC(C)C)C(=O)N[C@H](C(=O)N[C@H](CS)C(=O)NCC(N)=O)C(C)C`, for which inhibition against Insulin-degrading enzyme was half-maximal at 60 nM (IC50). That is a double-digit nanomolar value.

The compound `CC(C)C[C@H](NC(=O)[C@H](C)NC(=O)[C@H](CCC(=O)O)NC(=O)[C@@H]1CCCN1C(=O)[C@H]1CCCN1C(=O)[C@H](Cc1ccccc1)NC(=O)[C@H](CCCNC(=N)N)NC(=O)[C@H](Cc1c[nH]c2ccccc12)NC(=O)[C@@H](N)CCC(=O)O)C(=O)N[C@@H](Cc1ccc(O)cc1)C(N)=O` yielded an IC50 at Insulin-degrading enzyme of 601 nM. Against the preceding compound, the IC50 is about 10-fold higher.

In turn, `CC(C)C[C@H](NC(=O)[C@H](C)NC(=O)[C@H](CCC(=O)O)NC(=O)[C@@H]1CCCN1C(=O)[C@H]1CCCN1C(=O)[C@H](Cc1ccccc1)NC(=O)[C@H](CCCNC(=N)N)NC(=O)[C@H](Cc1c[nH]c2ccccc12)NC(=O)[C@@H](N)CCC(=O)O)C(=O)N[C@@H](Cc1ccc(O)cc1)C(=O)N[C@@H](CC(C)C)C(=O)N[C@H](C(=O)N[C@H](CS)C(=O)NCC(N)=O)C(C)C` displayed a half-inhibitory concentration (IC50) at Insulin-degrading enzyme of 74 nM. The Drug uptake result in series [2] and in series [3] was “Active” each time.

`CC(C)C[C@H](NC(=O)[C@@H]1CSC[C@H](NC(=O)[C@H](Cc2ccccc2)NC(=O)[C@H](CCCNC(=N)N)NC(=O)[C@H](Cc2c[nH]c3ccccc23)NC(=O)[C@@H](N)CCC(=O)O)C(=O)NCC(=O)NCC(=O)NCC(=O)N2CCC[C@@H]2C(=O)N2CCC[C@H]2C(=O)N[C@@H](CCC(=O)O)C(=O)N1)C(=O)N[C@@H](Cc1ccc(O)cc1)C(=O)N[C@@H](CC(C)C)C(=O)N[C@H](C(=O)N[C@H](CS)C(=O)NCC(N)=O)C(C)C` registered an IC50 against Insulin-degrading enzyme of 77 nM.
